Compound activity from PubChem.
In the library only some 3% were active in any assay of this set; here they are far more common.
Myeloid diff 2 – myeloid differentiation induction. ER-HoxA9 myeloid progenitors, lysozyme-GFP differentiation, flow cytometry. calls only at 10 µM. hit rate 1% among 360,000. AID 624256;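 active = normalized GFP-positive differentiation at or above the plate's own cutoff, the solvent-only control mean plus 3 SD; inconclusive = no clear call, values can overlap the other calls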;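 note: cells exposed to compound for four days before flow analysis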
Granule exo inh – blocks lytic granule exocytosis | AID 651702 | hit rate 0.66% among 360,000 | inhibition, % at 10 µM | TALL-104 LAMP-1 surface exposure, flow cytometry; cells stimulated with thapsigargin and PMA;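 active = inhibition above about 55%, limit read from the data; inconclusive = no clear call, values can overlap the other calls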
SENP1 FRET inh – SENP1 (human) catalytic domain inhibition | Q9P0U3 | recombinant SENP1 catalytic domain, CyPet-SUMO1-YPet FRET cleavage | inhibition, % at 10 µM | hit rate 0.21% among 360,000;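 active = inhibition at least 30% at 10 µM, raw YFP signal under a set limit, fluorescence ratio 0.5 to 1.5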;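 note: 0% = enzyme with DMSO and 100% = no enzyme wells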
Target sequence (Q9P0U3 419-644 limits assumed): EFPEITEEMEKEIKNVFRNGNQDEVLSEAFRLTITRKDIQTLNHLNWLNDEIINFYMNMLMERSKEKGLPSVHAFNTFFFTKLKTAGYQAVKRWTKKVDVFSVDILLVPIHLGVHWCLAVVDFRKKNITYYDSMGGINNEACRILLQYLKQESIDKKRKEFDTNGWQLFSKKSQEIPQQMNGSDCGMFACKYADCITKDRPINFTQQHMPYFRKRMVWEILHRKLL
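Test system: human SENP1 catalytic domain; medium: Tris pH 8 buffer plus EDTA, NaCl, BME, BSA, NP40, catalase; incubation: 50 min reaction at room temperature; technique: FRET, CFP and YFP emission; controls: no-enzyme low control and enzyme-plus-DMSO high control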
HNF4A DNA FP – change in binding of human HNF4 alpha to DNA; P41235; HNF4a-FITC DNA binding, fluorescence polarization, 1 h; activity change, % at 10 µM; hit rate 0.3% among 360,000; AID 1224865; in the data active = activity change above about 30%, passing the limit was not always enough
DSG3 Ab inh – inhibitors of pemphigus antibody binding to human desmoglein-3. P32926. DSG3-coupled beads, scFv-anti-DSG3-GFP binding, flow cytometry; active compounds read low. binding (percent of control), % at 10 µM. hit rate 0.48% among 310,000;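 active = binding more than 3 SD below its plate's average and above zero; inconclusive = below that plate limit but binding exactly zero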;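 note: hits lower antibody fragment binding to DSG3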
Cardio protect – modulators protecting cardiomyocytes from myocardial damage. H9c2 cardiomyocytes, H2O2 injury protection, ATPLite, 2 h. protection from H2O2 cell death, % at 20 µM. hit rate 0.63% among 360,000. AID 588492;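 active = compounds giving at least 50% protection of heart cells from peroxide-induced death in the single-dose screen, raw or plate-pattern-corrected value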;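 note: 0% = DMSO wells with peroxide and 100% = DMSO wells without peroxide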
Starred values were filed as active, the others as inactive; i = inactive; ? = inconclusive; . = no result shown; + = active, no number.

SMILES	Myeloid diff 2	Granule exo inh	SENP1 FRET inh	HNF4A DNA FP	DSG3 Ab inh	Cardio protect
O=C/C(=C\Nc1ccccn1)c1nc2ccccc2o1	i	-2	-27	6	97	38
COc1ccccc1/C=C\C(=O)NCC(=O)N/N=C/c1cccc(OC)c1O	i	4	-2	3	.	72*
Cc1cccc(/C=C/c2onc(C)c2[N+](=O)[O-])n1	.	.	.	.	97	.
COc1ccc(-n2nc(C(=O)NCC(=O)Nc3cc(OC)c(OC)c(OC)c3)c3ccccc3c2=O)cc1Cl	i	17	2	-2	83	58*
CCOc1ccccc1NS(=O)(=O)c1c(C)[nH]c(C)c1C(=O)N1CCCCC1	i	1	1	1	.	4
O=c1c2ccccc2sn1-c1nccs1	i	85*	-3	0	28*	-23
Cc1nc2ccccc2c(=O)n1NC(=O)COc1ccccc1	i	7	1	0	97	-2
Cc1ccc(NC(=O)c2csc(-c3ccccc3)c2C)cc1	i	-1	3	0	-24*	-21
COc1cccc(-c2nnc(NC(=O)c3ccc(Cl)s3)o2)c1	i	2	4	-1	101	58*
O=c1c2nnn(-c3ccccc3)c2ncn1C/C=C/c1ccccc1	i	-1	3	-1	70*	-3
CCCCN(CCCC)S(=O)(=O)c1ccc(C(=O)Nc2nnc(CSC)o2)cc1	i	3	2	5	109	50*
CC(=O)Nc1cccc(N/C=C(\C=O)c2nc3ccccc3o2)c1	+	56*	-32	3	124	33
Cc1nn(-c2ccccc2)c(Cl)c1/C=N/Nc1nc2ccccc2[nH]1	i	1	0	68*	105	-21
COc1ccc2[nH]c(=O)c(C(c3nnnn3C(C)(C)C)N(Cc3ccco3)CC3CCCO3)cc2c1 (centres undefined)	i	-4	-1	0	100	6
CC(C)(C)NC(=O)C(c1ccc(-c2ccccc2)cc1)n1c(=O)c(-c2ccco2)nc2ccccc21 (centres undefined)	i	2	-70	46*	.	.
Oc1ccc(C[C@H]2CNC(=S)N2CC2CCCN2C[C@H](Cc2ccc(O)cc2)N2C[C@H](Cc3ccccc3)N(CCc3ccccc3)C2=S)cc1 (some centres undefined)	i	20	1	1	99	4
c1ccc(CN2CCN(c3nc4ccccc4s3)CC2)cc1	i	-4	1	-3	105	-11
N=c1oc2c3c4c(cc2cc1C(=O)Nc1ccccc1)CCCN4CCC3	+	32	-25	-53	105	25
O=[N+]([O-])c1ccc(O)c(/C=N/n2c(-c3ccccc3)n[nH]c2=S)c1	i	-9	-8	-1	109	3
Cc1nc(N)sc1-c1csc(Nc2ncccn2)n1	i	53	-18	6	-54*	-39
COc1ccc(S(=O)(=O)NCC(c2cccnc2)N2CCN(Cc3ccccc3)CC2)cc1C (centres undefined)	i	-6	-7	-2	100	-2
CCOC(=O)c1c2c(n(-c3ccc(OC)cc3)c1C)C(=O)C(=O)c1ccccc1-2	?	98*	3	3	.	-15
CN(C)S(=O)(=O)c1cccc(NC(=O)c2cccc(N3C(=O)CCC3=O)c2)c1	i	5	-1	-1	100	-1
O=C1CC(c2ccco2)Cc2nc(N3CCc4ccccc4C3)ncc21 (centres undefined)	i	1	31*	-2	132	2
COc1cc(/C=N/NC(=O)c2ccncc2)ccc1OCC(=O)Nc1cccc([N+](=O)[O-])c1	i	25	2	-1	101	4
SMILES	Myeloid diff 2	Granule exo inh	SENP1 FRET inh	HNF4A DNA FP	DSG3 Ab inh	Cardio protect
Cn1nnc(NC(=S)NC(=O)c2cc(Cl)ccc2Cl)n1	i	-1	1	-2	97	-4
NC(=S)NN=C(c1ccc(F)cc1)C1CC1	i	0	1	4	115	-5
O=C1CS/C(=N/N=C/c2ccncc2)N1	i	-2	0	0	81*	1
C[C@H]1C[C@H]2[C@@H]3CCC4=CC(=O)C=C[C@]4(C)[C@@]3(Cl)[C@@H](O)C[C@]2(C)[C@@]1(O)C(=O)CO	i	1	0	-2	-13*	4
CN1/C(=C\C(=S)NC(=O)c2cccc(Br)c2)C(C)(C)c2ccccc21	+	3	-52	19	125	-15
CC(C)CNC(=O)C(=O)NCC1OCCCN1S(=O)(=O)c1cccs1 (centres undefined)	i	-2	0	6	104	2
CCC(Oc1ccccc1)C(=O)Nc1ccccc1C(=O)N1CCCCC1 (centres undefined)	i	14	2	0	.	50*
Cc1ccc(NS(=O)(=O)c2ccc(OCC(=O)NCc3ccncc3)cc2)cc1	i	0	0	-1	105	2
COc1ccc(S(=O)(=O)Nc2cc(OC)c(NC(=O)c3ccco3)cc2OC)cc1	i	-2	-8	1	107	11
Cc1ccc(NC(=O)C(CC(C)C)NC(N)=O)cc1 (centres undefined)	i	-2	1	2	92	-1
COc1ccc(-c2nc3ncccc3n2O)cc1	i	-15	-1	1	99	-4
COc1cc(NS(=O)(=O)c2ccc(Br)cc2)c(OC)cc1NC(=O)c1ccco1	i	-1	-4	68*	.	2
CNC(=O)CSc1nnc(-c2ccccc2F)n1CCc1ccccc1	i	-3	2	3	101	0
COC(OC)c1ccc(C#N)c(SCc2ccc(C)cc2)n1	i	-5	-1	1	.	-3
O=C1/C(=C/c2ccco2)CCC1C1CCCC1 (centres undefined)	i	-8	-2	6	106	-5
NC(=O)c1ccc(-n2nnnc2Oc2ccccc2)cc1	i	27	0	2	97	0
O=C(c1ccccc1Cl)N1CCC(N2CCC(C(=O)N3CCCC3)CC2)CC1	i	16	-8	8	114	0
